Experimental data published in ChEMBL document CHEMBL1157729, “Structure-activity relationship and mechanism of action studies of manzamine analogues for the control of neuroinflammation and cerebral infections” (J Med Chem, 2010).
pIC50: −log10 of the molar value. Values after ≈ are worked out from the molar mass of the structure shown. Active and inactive are the calls of the source. The rule behind the calls is not given here.

How the values were obtained:
Plasmodium falciparum [1] = assay: Antiplasmodial activity against chloroquine-sensitive Plasmodium falciparum D6 after 72 hrs by LDH assay; type: functional, organism-based; details: Plasmodium falciparum, D6, 72 h; read-out: IC50
Plasmodium falciparum [2] = assay: Antiplasmodial activity against chloroquine-resistant Plasmodium falciparum W2 after 72 hrs by LDH assay; type: functional, organism-based; details: Plasmodium falciparum, W2, 72 h; read-out: IC50
Vero = assay: Cytotoxicity against african green monkey Vero cells after 48 hrs by neutral red assay; type: cell-based; details: chlorocebus sabaeus
Procedure, shortened: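 Vero cells seeded at 25,000/well and grown 24 h, then exposed to serially diluted samples for 48 h. Viable cells measured by neutral red assay, with doxorubicin as positive control. IC50 taken from dose-response curves.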

[3] = test system: Mycobacterium tuberculosis; assay: Antimycobacterial activity against Mycobacterium tuberculosis H37Rv; type: functional, organism-based
Candida albicans = assay: Antifungal activity against Candida albicans ATCC 90028; type: functional, organism-based
Procedure, shortened: (§1)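 Broth microdilution per modified CLSI method; samples serially diluted in 20% DMSO/saline, tested in duplicate; inocula set by OD630 of suspensions in incubation broth; growth read at 630 nm before and after incubation; amphotericin B drug control.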

Cryptococcus neoformans = assay: Antifungal activity against Cryptococcus neoformans ATCC 90113; type: functional, organism-based; procedure, shortened: as §1
[4] = test system: Mycobacterium intracellulare; assay: Antimycobacterial activity against Mycobacterium intracellular ATCC 23068; type: functional, organism-based
Procedure, shortened: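 Modified Franzblau method; samples serially diluted in 20% DMSO/saline, tested in duplicate; inoculum set by OD630; fluorescence read at 544ex/590em before and after incubation; ciprofloxacin drug control.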

[5] = Antineuroinflammatory activity in LPS-stimulated rat neonatal microglia assessed as inhibition of PMA-induced superoxide anion production preincubated 15 mins prior to PMA challenge measured after 70 mins; type: functional, cell-based
[6] = Antineuroinflammatory activity in LPS-stimulated rat neonatal microglia assessed as inhibition of PMA-induced TXB2 production preincubated 15 mins prior to PMA challenge measured after 70 mins; type: functional, cell-based
[7] = Antineuroinflammatory activity in LPS-stimulated rat neonatal microglia assessed as drug level causing 50% PMA-induced LDH release preincubated 15 mins prior to PMA challenge measured after 70 mins; type: functional
Procedure, shortened: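 Neonatal rat microglia (2 × 10^5/well) primed with E. coli LPS 0.3 ng/mL for 17 h at 35.9 °C, washed with HBSS, given compound (0.01–10 μM) or DMSO 15 min, then PMA 1 μM; LDH read spectrophotometrically after 70 min; LDH50 relative to Triton X-100 (0.1%) release; duplicates.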

[8] = test system: Mycobacterium intracellulare; assay: Ratio of IC50 for drug to ciprofloxacin against Mycobacterium intracellular ATCC 23068; type: functional
[9] = Selectivity index, ratio of IC50 for african green monkey (Cercopithecus aethiops) Vero cells to IC50 for chloroquine-sensitive Plasmodium falciparum; type: toxicity, cell-based
[10] = test system: Mycobacterium tuberculosis; assay: Antimycobacterial activity against Mycobacterium tuberculosis; type: functional
[11] = Selectivity index, ratio of IC50 for african green monkey (Cercopithecus aethiops) Vero cells to IC50 for chloroquine-resistant Plasmodium falciparum W2; type: toxicity, cell-based
Plasmodium berghei [12] = assay: Antiplasmodial activity against Plasmodium berghei NK65 infected in Swiss Webster mice (Mus musculus) assessed as suppression of parasitaemia at 10 mg/kg, intraperitoneally administered 1 day after infection for 3 days measured after 5 days post infection relative to control; type: functional; details: route intraperitoneal
Plasmodium berghei [13] = assay: Antiplasmodial activity against Plasmodium berghei NK65 infected in Swiss Webster mice (Mus musculus) assessed as suppression of parasitaemia at 10 mg/kg, intraperitoneally administered 1 day after infection for 3 days measured after 7 days post infection relative to control; type: functional; details: route intraperitoneal
Plasmodium berghei [14] = assay: Antiplasmodial activity against Plasmodium berghei NK65 infected in Swiss Webster mice (Mus musculus) assessed as survivability at 10 mg/kg, intraperitoneally administered 1 day after infection for 3 days measured after 28 days post infection; type: functional, organism-based; set-up: dose 10 mg/kg
Plasmodium berghei [15] = assay: Antiplasmodial activity against Plasmodium berghei NK65 infected in Swiss Webster mice (Mus musculus) at 10 mg/kg, intraperitoneally administered 1 day after infection for 3 days; type: functional; details: route intraperitoneal
Plasmodium berghei [16] = assay: Antiplasmodial activity against Plasmodium berghei NK65 infected in Swiss Webster mice (Mus musculus) assessed as parasitaemia cure at 10 mg/kg, intraperitoneally administered 1 day after infection measured after 28 days post infection; type: functional
Plasmodium berghei [17] = assay: Toxicity in Plasmodium berghei NK65 infected Swiss Webster mice (Mus musculus) assessed as weight loss at 10 mg/kg, intraperitoneally administered 1 day after infection measured after 28 days post infection; type: organism-based; set-up: dose 10 mg/kg, route intraperitoneal; details: in vivo, ip, 672 h
Tubulin (Sus scrofa) [18] = target: T1, Tubulin (Sus scrofa) (UniProt P02554+P02550); assay: Inhibition of pig brain tubulin polymerization up to 30 mins by turbidimetry
T1 sequence (P02550 whole entry, looked up): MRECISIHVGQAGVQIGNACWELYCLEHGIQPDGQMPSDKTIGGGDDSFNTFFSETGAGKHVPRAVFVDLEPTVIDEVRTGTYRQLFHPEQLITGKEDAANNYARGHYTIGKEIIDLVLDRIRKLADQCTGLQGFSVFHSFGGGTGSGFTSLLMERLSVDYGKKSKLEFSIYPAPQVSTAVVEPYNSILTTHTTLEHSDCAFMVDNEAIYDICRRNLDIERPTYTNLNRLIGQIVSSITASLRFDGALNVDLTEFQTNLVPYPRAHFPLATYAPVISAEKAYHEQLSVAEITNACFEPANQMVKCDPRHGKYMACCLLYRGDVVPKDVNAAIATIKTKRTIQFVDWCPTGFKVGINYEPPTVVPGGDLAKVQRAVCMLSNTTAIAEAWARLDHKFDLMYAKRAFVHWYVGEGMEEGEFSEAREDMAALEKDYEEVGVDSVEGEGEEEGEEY
T1 sequence (P02554 whole entry, looked up): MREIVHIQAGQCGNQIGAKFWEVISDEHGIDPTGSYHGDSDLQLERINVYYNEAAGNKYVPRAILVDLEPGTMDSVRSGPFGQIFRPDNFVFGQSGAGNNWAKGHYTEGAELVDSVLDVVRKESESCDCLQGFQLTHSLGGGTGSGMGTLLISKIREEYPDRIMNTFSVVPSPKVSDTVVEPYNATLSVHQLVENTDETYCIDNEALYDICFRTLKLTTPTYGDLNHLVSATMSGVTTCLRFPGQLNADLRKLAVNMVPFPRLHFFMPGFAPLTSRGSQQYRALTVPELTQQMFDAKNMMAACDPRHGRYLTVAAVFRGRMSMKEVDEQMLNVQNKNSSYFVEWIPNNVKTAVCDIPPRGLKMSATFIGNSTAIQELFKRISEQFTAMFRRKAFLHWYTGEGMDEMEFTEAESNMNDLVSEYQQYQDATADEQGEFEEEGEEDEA

Tubulin (Sus scrofa) [19] = target: T1, Tubulin (Sus scrofa); assay: Inhibition of pig brain tubulin polymerization after 30 to 60 mins in presence of GTP and glutamate by turbidimetry
HeLa [20] = assay: Cytotoxicity against human HeLa cells after 48 hrs by trypan blue exclusion assay; type: functional
HeLa [21] = assay: Cell cycle arrest in human HeLa cells assessed as increase in G0/G1 phase accumulation at 5 uM after 24 hrs by FACS analysis; type: functional
HeLa [22] = assay: Cell cycle arrest in human HeLa cells assessed as increase in G0/G1 phase accumulation at 10 uM after 24 hrs by FACS analysis; type: functional
HeLa [23] = assay: Cell cycle arrest in human HeLa cells assessed as increase in G0/G1 phase accumulation at 20 uM after 24 hrs by FACS analysis; type: functional
HeLa [24] = assay: Cell cycle arrest in human HeLa cells assessed as increase in S phase accumulation at 3 uM after 24 hrs by FACS analysis; type: functional
HeLa [25] = assay: Cell cycle arrest in human HeLa cells assessed as increase in S phase accumulation at 5 uM after 24 hrs by FACS analysis; type: functional
HeLa [26] = assay: Cell cycle arrest in human HeLa cells assessed as increase in S phase accumulation at 10 uM after 24 hrs by FACS analysis; type: functional
HeLa [27] = assay: Cell cycle arrest in human HeLa cells assessed as increase in G0/G1 phase accumulation at 3 uM after 24 hrs by FACS analysis; type: functional
HeLa [28] = assay: Cell cycle arrest in human HeLa cells assessed as increase in S phase accumulation at 20 uM after 24 hrs by FACS analysis; type: functional
HeLa [29] = assay: Cell cycle arrest in human HeLa cells assessed as decrease in G2/M phase accumulation at 3 uM after 24 hrs by FACS analysis; type: functional; set-up: scale not given: the % may be the effect or the level left
HeLa [30] = assay: Cell cycle arrest in human HeLa cells assessed as decrease in G2/M phase accumulation at 5 uM after 24 hrs by FACS analysis; type: functional; set-up: scale not given: the % may be the effect or the level left
HeLa [31] = assay: Cell cycle arrest in human HeLa cells assessed as decrease in G2/M phase accumulation at 10 uM after 24 hrs by FACS analysis; type: functional; set-up: scale not given: the % may be the effect or the level left
HeLa [32] = assay: Cell cycle arrest in human HeLa cells assessed as decrease in G2/M phase accumulation at 20 uM after 24 hrs by FACS analysis; type: functional; set-up: scale not given: the % may be the effect or the level left

| SMILES | IC50 (Plasmodium falciparum [1]) | IC50 (Plasmodium falciparum [2]) | IC50 (Vero) | MIC [3] | IC50 (Candida albicans) | IC50 (Cryptococcus neoformans) | IC50 [4] | pIC50 [5] | pIC50 [6] | Activity [7] | Ratio IC50 [8] | also measured |
| --- | --- | --- | --- | --- | --- | --- | --- | --- | --- | --- | --- | --- |
| COC(=O)c1cc2c([nH]c3ccccc32)c(C2=C[C@@]3(O)CC/C=C\CCCCN4CC[C@@H]2[C@]2(C[C@@H]5/C=C\CCCCN5[C@H]23)C4)n1 | 0.011 µg/mL (≈ 0.0181 µM) | 0.015 µg/mL (≈ 0.0247 µM) | 0.2 µg/mL (≈ 0.33 µM) | > 64 µg/mL | 20 µg/mL (≈ 33 µM) | 2 µg/mL (≈ 3.3 µM) | < 0.02 µg/mL | 7.52 | 6.96 | >10 µM | 5 |  |
| COC(=O)C1Cc2c([nH]c3ccccc23)C(C2=C[C@@]3(O)CC/C=C\CCCCN4CC[C@@H]2[C@]2(C[C@@H]5/C=C\CCCCN5[C@H]23)C4)N1 (some centres not stated) | 0.1 µg/mL (≈ 0.164 µM) | 0.17 µg/mL (≈ 0.278 µM) | 1 µg/mL (≈ 1.64 µM) | > 64 µg/mL | > 20 µg/mL | 3.5 µg/mL (≈ 5.73 µM) | 0.06 µg/mL (≈ 0.0982 µM) | 5.07 | 5.31 | 5 µM | 5 |  |
| Oc1cccc2c1[nH]c1c(C3=C[C@@]4(O)CC/C=C\CCCCN5CC[C@@H]3[C@]3(CC6/C=C\CCCCN6[C@H]34)C5)nccc12 (some centres not stated) |  |  |  |  |  |  |  | < 5.00 | 6.30 | >10 µM |  | Ratio IC50 [9]: 180; MIC [10]: 0.91 µg/mL (≈ 1.61 µM); selectivity ratio ([11]; Vero cells, read-out: Ratio IC50): 25; Ratio IC50 ([11]; vero): 140; Activity (Plasmodium berghei [12]): 100%; Activity (Plasmodium berghei [13]): 100%; Activity (Plasmodium berghei [14]): Active; MST (Plasmodium berghei [15]): > 28 days; Activity (Plasmodium berghei [16]; route intraperitoneal): 80%; Activity (Plasmodium berghei [17]): Toxic |
| O[C@]12C=C(c3nccc4c3[nH]c3ccccc34)[C@@H]3CCN(CCCC/C=C\CC1)C[C@@]31C[C@@H]3/C=C\CCCCN3[C@H]12 |  |  |  |  |  |  |  |  |  |  |  | inhibition (Plasmodium berghei [14]): inactive; inhibition (Plasmodium berghei [16]): inactive; inhibition (Tubulin (Sus scrofa) [18]): inactive; inhibition (Tubulin (Sus scrofa) [19]): inactive |
| CC(C)Cn1c2ccccc2c2ccnc(C3=C[C@@]4(O)CC/C=C\CCCCN5CC[C@@H]3[C@]3(C[C@@H]6/C=C\CCCCN6[C@H]34)C5)c21 [9-N-ISOBUTYLMANZAMINE A] | 0.039 µg/mL (≈ 0.0645 µM) | 0.078 µg/mL (≈ 0.129 µM) | 0.4 µg/mL (≈ 0.661 µM) | 4.6 µg/mL (≈ 7.6 µM) | 10 µg/mL (≈ 16.5 µM) | 3 µg/mL (≈ 4.96 µM) | 1 µg/mL (≈ 1.65 µM) | 5.24 | < 5.00 | >10 µM |  | Activity (HeLa [20]): >30 µg/mL; Activity (HeLa [21]): 54.9%; Activity (HeLa [22]): 51.1%; Activity (HeLa [23]): 52.3%; Activity (HeLa [24]): 16.6%; Activity (HeLa [25]): 16.4%; Activity (HeLa [26]): 19.5%; Activity (HeLa [27]): 54.2%; Activity (HeLa [28]): 19.1%; Activity (HeLa [29]): 19.2%; Activity (HeLa [30]): 17.8%; Activity (HeLa [31]): 17%; Activity (HeLa [32]): 17.4% |
